T cruzi growth-1: T. cruzi proliferation inhibition | T. cruzi beta-gal in NIH3T3, GalScreen luminescence, 90 h | inhibition, % at 8.34 µM | 5.9% of 77,000 active | AID 624255;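 active = mean inhibition above about 93%, with at least 55% of replicates each passing it, limit read from the data, passing the limit was not always enough; inconclusive = only one of those two conditions holds; inactive = neither condition holds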
Pf Dd2 growth: blocks growth of Plasmodium falciparum Dd2 parasites; P. falciparum Dd2 growth, SYBR Green, 72 h; stronger effect = lower value; activity change, % at 10 µM; 2.3% of 94,000 active; AID 1159554; in the data active = activity change below about -80%; inconclusive = no clear call, values can overlap the other calls
IDH1 mut inh: blocks human IDH1 R132H reductase activity; diaphorase/resazurin fluorescence, 60 min; inhibition, % at 10 µM; 0.18% of 70,000 active; in the data active = inhibition above about 34%; inconclusive = no clear call, values can overlap the other calls; inactive = below about 11%;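 note: 0% = DMSO and 100% = no enzyme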
KDM4C inh: blocks human GASC-1 (KDM4C) demethylase activity | 0.15% of 96,000 active | Q9H3R0 | GST-KDM4C 2-372, H3K9me3 peptide, LANCE TR-FRET | inhibition, % at 12.5 µM | AID 720574;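 active = mean replicate inhibition above about 25%, with at least 55% of replicates also reaching it, limit read from the data, passing the limit was not always enough; inconclusive = only one of those two conditions met; inactive = neither condition met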
Target sequence (Q9H3R0 2-372 limits assumed): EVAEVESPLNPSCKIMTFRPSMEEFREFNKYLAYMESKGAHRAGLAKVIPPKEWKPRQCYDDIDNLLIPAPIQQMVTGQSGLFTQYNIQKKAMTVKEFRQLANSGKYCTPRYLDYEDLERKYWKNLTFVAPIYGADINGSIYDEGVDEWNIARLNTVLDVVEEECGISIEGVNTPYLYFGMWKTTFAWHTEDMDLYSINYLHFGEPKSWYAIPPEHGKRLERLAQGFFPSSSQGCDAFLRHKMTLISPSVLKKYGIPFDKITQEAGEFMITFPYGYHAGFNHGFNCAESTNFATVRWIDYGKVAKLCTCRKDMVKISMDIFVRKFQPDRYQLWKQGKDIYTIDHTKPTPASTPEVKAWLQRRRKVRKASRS
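Compound: one test concentration per compound; Material: GST-GASC-1 enzyme fragment 2-372; Amount: GASC-1 enzyme at 10 nM final in reaction; Also added: H3K9me3 peptide substrate, Fe(II), 2-oxoglutarate; Technique: LANCE TR-FRET; Times: 30 min demethylation and 1 h detection at room temperature.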
T cruzi growth-2: Trypanosoma cruzi proliferation inhibition; shares compounds with T cruzi growth-1; T. cruzi beta-gal in NIH3T3, GalScreen luminescence, 90 h; inhibition, % at 8.35 µM; 72% of 5,600 active; AID 651739;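 active = mean replicate inhibition above about 95% and at least 55% of replicates individually reaching it, limit read from the data; inconclusive = only one of the two criteria is met; inactive = neither criterion is met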
T cruzi growth-3: blocks T. cruzi growth in NIH3T3 host cells; 21% of 5,600 active; shares compounds with T cruzi growth-1; inhibition, % at 2.09 µM; T. cruzi beta-gal in NIH3T3, GalScreen luminescence, 90 h;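 active = mean inhibition above about 95%, with at least 55% of replicates also reaching it, limit read from the data; inconclusive = meets just one of the two conditions; inactive = meets neither condition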;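 note: plate controls were neutral control median for no effect and positive control median for full effect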
NIH3T3 tox: kills mouse NIH/3T3 fibroblasts | shares compounds with T cruzi growth-1 | NIH/3T3 viability, CellTiter-Glo ATP luminescence, 90 h | cytotoxicity (signal decrease), % at 8.35 µM | 14% of 5,600 active;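 active = mean signal decrease across replicates above about 35% based on untreated-well scatter, with enough replicates individually passing, limit read from the data; inconclusive = no rule stated though some were filed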;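 note: 0% = median of neutral control wells and 100% = median of positive control wells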
3T3 cytotox 2: cytotoxicity in mouse NIH/3T3 fibroblasts. NIH/3T3 viability, CellTiter-Glo ATP luminescence, 90 h. 56% of 5,600 active. inhibition, % at 24.9 µM. shares compounds with T cruzi growth-1;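 active = mean loss of cell viability signal at or above a set limit, and enough replicates individually reaching it; inconclusive = meets only the mean limit or only the replicate share; inactive = meets neither condition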;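 note: 0% = median of neutral control wells and 100% = median of positive control wells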
* = called active by the depositor; ? = inconclusive; . = not tested or not shown. Sampled rows, rich in hits. Any-hit rate of the full collection: about 5.8%.

SMILES	T cruzi growth-1	Pf Dd2 growth	IDH1 mut inh	KDM4C inh	T cruzi growth-2	T cruzi growth-3	NIH3T3 tox	3T3 cytotox 2
O=C(Nc1ccc(Cl)cc1)N1C[C@@H]2[C@H](c3ccccc31)[C@H](CO)N2CC1CCCCC1	117.8*	-21.1	.	0.3	110.8*	31.5	14.8	103.4*
CCCNC(=O)N1[C@H](C#N)[C@H](c2ccc(C#Cc3ccc(F)cc3)cc2)[C@@H]1CO	?	-86.6*	.	-0.9	101.3*	112.5*	-23.6	-1.3
O=C(Nc1ccc2c(c1)[C@@H]1C[C@H](CC(=O)N3CCOCC3)O[C@H](CO)[C@@H]1O2)C1CCOCC1	15.8	22.9	0.3	1.3	.	.	.	.
C[C@H]1CCCCO[C@H](CN(C)C)[C@@H](C)CN([C@@H](C)CO)C(=O)c2cc(NC(=O)CCCCCC(=O)Nc3ccccc3N)ccc2O1	96.6*	41.0	.	-0.9	101.8*	17.3	8.2	16.8
OC[C@H]1[C@H](c2ccc(-c3cccc(F)c3)cc2)[C@H]2CN(Cc3cncnc3)CCCCN21	94.0*	-21.9	.	0.8	92.3	-5.4	15.1	104.6*
CN(C)c1ccc2c(c1)[C@H]1C[C@H](CC(=O)NCc3ccc(-c4ccccc4)cc3)O[C@@H](CO)[C@H]1O2	113.7*	-36.8	-1.5	4.0	110.3*	102.4*	5.4	4.3
N#Cc1cccc(-c2ccc3c(c2)[C@@H]2[C@@H](CCN2Cc2cncnc2)[C@@H](CO)N3)c1	104.7*	-52.9	.	1.2	89.0	51.4	-1.8	12.0
CCN(C[C@@H]1[C@@H](c2ccccc2)[C@@H](CO)N1C(=O)C1CC1)C(=O)NC1CCCC1	16.2	3.4	.	-2.3	.	.	.	.
Cc1ccc(S(=O)(=O)N[C@H]2CC[C@H](CC(=O)O)O[C@@H]2CO)cc1	2.8	15.3	-0.3	0.5	.	.	.	.
O=C(Cc1ccccc1)N[C@@H]1CC[C@@H](CC(=O)N2CCOCC2)O[C@H]1CO	-12.9	-1.1	-0.9	0.1	.	.	.	.
CCCNC(=O)C[C@H]1C[C@@H]2c3cc(NC(=O)Nc4ccc(OC)cc4)ccc3O[C@@H]2[C@H](CO)O1	34.3	-2.2	-0.6	-2.9	.	.	.	.
COc1ccccc1-c1ccc2c(c1)[C@@H]1[C@@H](CCN1C(=O)C1CC1)[C@H](CO)N2	?	2.9	.	1.3	106.7*	?	-15.7	-28.1
CCc1cnc(N2[C@H](C#N)[C@H](c3ccc(C#CC(C)C)cc3)[C@@H]2CO)s1	96.4*	-38.0	.	-1.3	100.5*	112.6*	6.2	0.2
C[C@@H]1CN([C@@H](C)CO)C(=O)c2cc(N(C)C)ccc2O[C@@H](C)CCCCO[C@@H]1CN(C)S(C)(=O)=O	42.3	.	.	11.6	.	.	.	.
C[C@H]1CN([C@@H](C)CO)C(=O)c2cccc(NC(=O)Nc3ccccc3)c2O[C@@H]1CN(C)Cc1ccc(C(=O)Nc2ccccc2N)cc1	99.7*	-87.7*	.	-0.7	101.4*	98.5*	?	79.9*
COc1ccc(NC(=O)N(C)C[C@H]2Oc3c(NC(=O)Nc4ccc5c(c4)OCO5)cccc3C(=O)N([C@@H](C)CO)C[C@@H]2C)cc1	4.5	-4.9	-0.3	2.6	.	.	.	.
C[C@@H]1CN([C@@H](C)CO)S(=O)(=O)c2ccc(C3=CCCC3)cc2O[C@H]1CN(C)S(=O)(=O)c1ccc(F)cc1	115.5*	-59.3	0.0	-0.9	97.4*	98.9*	27.0	26.8*
COCC(=O)N1C[C@H](C)[C@@H](OC)CN(C)C(=O)c2cc(NC(=O)c3ccccc3)ccc2OC[C@H]1C	.	24.1	0.1	-0.3	.	.	.	.
O=C(O)[C@H]1[C@H](CO)[C@H]2Cn3c(ccc(/C=C/c4ccccc4)c3=O)[C@H]2N1Cc1ccc2c(c1)OCO2	127.2*	.	.	13.2	88.1	64.6	30.4	62.7*
C/C=C/c1ccc2c(c1)O[C@H](CN(C)C(=O)Nc1cccc(F)c1)[C@@H](C)CN([C@H](C)CO)S2(=O)=O	80.3	-11.4	-1.8	-2.0	.	.	.	.
C/C=C/c1ccc([C@H]2[C@H](CO)N3CCCCN(S(=O)(=O)c4cccc(C)c4)C[C@@H]23)cc1	117.8*	-9.6	.	0.2	107.0*	75.2	26.9	104.5*
C[C@H](O)C#Cc1cnc2c(c1)C(=O)N([C@@H](C)CO)C[C@H](C)[C@@H](CN(C)C(=O)Nc1ccc(F)cc1)O2	6.0	35.4	.	.	.	.	.	.
CN1C(=O)c2cc(NS(=O)(=O)c3ccc(F)cc3)ccc2OC[C@H]2O[C@H](CC(=O)O)CC[C@H]21	97.4*	5.2	.	3.9	?	28.1	11.7	-40.6
C/C=C/c1ccc2c(c1)O[C@@H](CN(C)C(=O)Nc1cccc(F)c1)[C@H](C)CN([C@@H](C)CO)S2(=O)=O	96.6*	0.8	0.4	2.2	83.6	34.8	19.4	62.9*
O=C(c1ccc(F)cc1)N1CCCCN2[C@H](CO)[C@H](c3ccc(/C=C/c4ccccc4)cc3)[C@H]2C1	60.9	-46.5	.	-1.2	.	.	.	.
SMILES	T cruzi growth-1	Pf Dd2 growth	IDH1 mut inh	KDM4C inh	T cruzi growth-2	T cruzi growth-3	NIH3T3 tox	3T3 cytotox 2
O=C(N[C@H]1CC[C@H](CCNS(=O)(=O)c2ccc(F)cc2)O[C@@H]1CO)C1CCOCC1	12.3	8.9	-0.1	0.5	.	.	.	.
CC(C)CC#Cc1ccc2c(c1)O[C@@H](CN(C)C(=O)NC1CCCC1)[C@H](C)CN([C@H](C)CO)S2(=O)=O	122.9*	-33.5	-0.2	6.8	109.0*	73.4	6.9	94.3*
CC(C)NC(=O)Nc1ccc2c(c1)C(=O)N([C@H](C)CO)C[C@H](C)[C@H](CN(C)C(=O)Nc1ccc(F)cc1)OCCCC[C@H](C)O2	95.6*	47.6	1.9	0.3	103.7*	70.3	-1.3	-12.7
CCC(=O)Nc1ccc2c(c1)OC[C@H](C)N(C(C)=O)C[C@H](C)[C@H](OC)CN(C)C2=O	-10.7	-4.5	0.1	-0.1	.	.	.	.
COc1ccc(NC(=O)Nc2ccc3c(c2)[C@@H]2C[C@H](CC(=O)NCc4ccc5c(c4)OCO5)O[C@H](CO)[C@@H]2O3)cc1	102.1*	-13.4	0.0	-0.7	91.6	61.5	1.6	11.6
COc1ccc(CNC(=O)c2cc3c(c(-c4cccc(-c5ccc(C#N)cc5)c4)n2)[C@@H](CCO)N([S@](=O)C(C)(C)C)C3)cc1	98.2*	-52.8	0.0	-2.2	110.7*	106.5*	21.3	37.9*
C[C@H](CO)N1C[C@H](C)[C@@H](CN(C)Cc2cccnc2)Oc2cc(C#CC3CCCC3)ccc2S1(=O)=O	96.3*	-65.9	.	1.1	102.1*	108.6*	-9.2	104.8*
O=C(Nc1ccc(F)cc1)N1CCCCN2[C@H](CO)[C@@H](c3ccc(C#CC4CC4)cc3)[C@@H]2C1	107.8*	-1.2	.	-0.8	112.1*	82.4	20.2	104.2*
C/C=C/c1ccc2c(c1)O[C@H](CN(C)C(=O)Nc1ccc(F)cc1)[C@H](C)CN([C@H](C)CO)S2(=O)=O	65.0	-12.1	0.2	-2.0	.	.	.	.
CC(C)C#Cc1ccc([C@@H]2[C@@H](C#N)N(C(=O)C3CCC3)[C@@H]2CO)cc1	89.7	-14.2	.	0.4	.	.	.	.
CC(C)CC#Cc1ccc2c(c1)O[C@@H](CN(C)Cc1ccc3c(c1)OCO3)[C@@H](C)CN([C@@H](C)CO)S2(=O)=O	47.2	-63.5	0.0	-3.1	.	.	.	.
